≈ marks a conversion by molar mass, not a printed value. Calls of active or inactive are those of the source. The calls are words filed in the database; no cut-off is given here.
Columns and labels:
[1] = test system: Human immunodeficiency virus; test: Antiviral activity against Human immunodeficiency virus harboring reverse transcriptase L100l mutant assessed as inhibition of viral replication; assay type: functional, organism-based
In short: (§1)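 Phenosense cell culture assay against a panel of clinically derived RT mutant viruses in the presence of 10% FBS. IC50 is the compound concentration blocking 50% of viral replication. Each value is the average of two determinations.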

[2] = test system: Human immunodeficiency virus; test: Antiviral activity against Human immunodeficiency virus harboring reverse transcriptase Y188L mutant assessed as inhibition of viral replication; assay type: functional, organism-based; in short: as §1
[3] = test system: Human immunodeficiency virus; test: Antiviral activity against Human immunodeficiency virus harboring reverse transcriptase K103N mutant assessed as inhibition of viral replication; assay type: functional, organism-based; in short: as §1
[4] = test system: Human immunodeficiency virus; test: Antiviral activity against Human immunodeficiency virus harboring reverse transcriptase K101E/Y181C/G190A triple mutant assessed as inhibition of viral replication; assay type: functional, organism-based; in short: as §1
[5] = test system: Human immunodeficiency virus; test: Antiviral activity against Human immunodeficiency virus harboring reverse transcriptase Y181C mutant assessed as inhibition of viral replication; assay type: functional, organism-based; in short: as §1
[6] = Bioavailability in Sprague-Dawley rat at 10 mg/kg, po and 2 mg/kg, iv; assay type: ADME, organism-based; conditions: in vivo
In short: (§2)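 PK in Sprague-Dawley rats (iv solution in DMSO via an indwelling jugular cannula, or oral suspension in aqueous methylcellulose/Methocel) and beagle dogs (iv and oral given crossover, same vehicles). Plasma levels by LC-MS. F from oral versus iv dose-normalized AUC. Average of at least two animals; rat values within 25% of the mean.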

[7] = test system: Human immunodeficiency virus; test: Antiviral activity against Human immunodeficiency virus harboring reverse transcriptase G190A mutant assessed as inhibition of viral replication; assay type: functional, organism-based; in short: as §1
[8] = test system: Human immunodeficiency virus; test: Antiviral activity against Human immunodeficiency virus expressing reverse transcriptase K103N mutant infected in human MT4 cells by p24 antigen assay in the presence of 10% FBS; assay type: functional; conditions: Human immunodeficiency virus 1, MT4; read-out: CIC95
In short: (§3)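 Antiviral spread assay in MT-4 human T-lymphoid cells kept in RPMI 1640 with 10% FBS. Value is the CIC95, the concentration inhibiting virus replication by >95%. Reported as the geometric mean of at least two determinations, all within 2-fold of the mean. Cytotoxicity was checked up to the assay upper limit of 8.3 μM.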

[9] = Inhibition of Human immunodeficiency virus reverse transcriptase by SPA assay
[10] = Half life in Beagle dog at 2 mg/kg, po and 1 mg/kg, iv; assay type: ADME, organism-based, Canis lupus familiaris; conditions: in vivo; in short: as §2
[11] = test system: Human immunodeficiency virus; test: Antiviral activity against Human immunodeficiency virus harboring reverse transcriptase V106A/G190A/F227L triple mutant assessed as inhibition of viral replication; assay type: functional, organism-based; in short: as §1
[12] = Plasma clearance in Sprague-Dawley rat at 10 mg/kg, po and 2 mg/kg, iv; assay type: ADME, organism-based; in short: as §2
[13] = Plasma clearance in Beagle dog at 2 mg/kg, po and 1 mg/kg, iv; assay type: ADME, organism-based, Canis lupus familiaris; in short: as §2
[14] = test system: Human immunodeficiency virus; test: Antiviral activity against multidrug-resistant Human immunodeficiency virus assessed as inhibition of viral replication; assay type: functional, organism-based; in short: as §1
[15] = test system: Human immunodeficiency virus; test: Antiviral activity against Human immunodeficiency virus expressing wild type reverse transcriptase infected in human MT4 cells by p24 antigen assay in the presence of 10% FBS; assay type: functional; conditions: Human immunodeficiency virus 1, MT4; read-out: CIC95
In short: (§4)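 MT-4 human T-lymphoid cells in RPMI 1640 with either 10% FBS or 50% NHS; CIC95 taken as the concentration inhibiting virus spread/replication by >95%. Geometric mean of at least two determinations, individual values within 2-fold; SEM given when ≥3 determinations.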

[16] = Volume of distribution in Sprague-Dawley rat at 10 mg/kg, po and 2 mg/kg, iv; assay type: ADME, organism-based; conditions: in vivo; in short: as §2
[17] = test system: Human immunodeficiency virus; test: Antiviral activity against wild type Human immunodeficiency virus assessed as inhibition of viral replication; assay type: functional, organism-based
Canis familiaris [18] = test: Dose normalised AUC in Beagle dog at 2 mg/kg, po by LC-MS analysis; assay type: ADME, organism-based, Canis lupus familiaris; set-up: dose 2 mg/kg, route oral; conditions: in vivo; in short: as §2
MT4 = test: Cytotoxicity against human MT4 cells up to 8.3 uM; assay type: cell-based
In short: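 MT-4 cells in RPMI 1640 with 10% FBS or 50% NHS, run alongside the antiviral CIC95 assay; cytotoxicity checked up to the assay upper limit of 8.3 μM.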

[19] = target: Human immunodeficiency virus type 1 reverse transcriptase (Human immunodeficiency virus 1, UniProt Q72547, Y181C); test: Inhibition of Human immunodeficiency virus reverse transcriptase Y181C mutant by SPA assay
In short: (§5)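 Recombinant HIV-1 RT polymerase scintillation proximity assay run with mutant enzyme, reported as Ki (nM). Values are geometric means of at least two determinations, each within 2-fold of the mean; SEM is given where there were ≥3 determinations.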

[20] = Bioavailability in Beagle dog at 2 mg/kg, po and 1 mg/kg, iv; assay type: ADME, organism-based, Canis lupus familiaris; conditions: in vivo; in short: as §2
[21] = test system: Human immunodeficiency virus; test: Antiviral activity against Human immunodeficiency virus harboring reverse transcriptase K103N/P225H double mutant assessed as inhibition of viral replication; assay type: functional, organism-based; in short: as §1
[22] = Solubility of the compound in water at pH 2; assay type: physicochemical
In short: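 Water solubility of the solid compound measured at pH 2 and at pH 7.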

[23] = test system: Human immunodeficiency virus; test: Antiviral activity against Human immunodeficiency virus harboring reverse transcriptase K103N/Y181C/G190A triple mutant assessed as inhibition of viral replication; assay type: functional, organism-based; in short: as §1
[24] = test system: Human immunodeficiency virus; test: Antiviral activity against Human immunodeficiency virus harboring reverse transcriptase K101E/G190A double mutant assessed as inhibition of viral replication; assay type: functional, organism-based; in short: as §1
[25] = Volume of distribution in Beagle dog at 2 mg/kg, po and 1 mg/kg, iv; assay type: ADME, organism-based, Canis lupus familiaris; conditions: in vivo; in short: as §2
[26] = test system: Human immunodeficiency virus; test: Antiviral activity against Human immunodeficiency virus harboring reverse transcriptase G190S mutant assessed as inhibition of viral replication; assay type: functional, organism-based; in short: as §1
[27] = test system: Human immunodeficiency virus; test: Antiviral activity against Human immunodeficiency virus harboring reverse transcriptase L100l/K103N/P225P/H triple mutant assessed as inhibition of viral replication; assay type: functional, organism-based; in short: as §1
Rattus norvegicus = test: Dose normalised AUC in Sprague-Dawley rat at 10 mg/kg, po by LC-MS analysis; assay type: ADME, organism-based; set-up: dose 10 mg/kg, route oral; conditions: in vivo; in short: as §2
[28] = target: Human immunodeficiency virus type 1 reverse transcriptase (Human immunodeficiency virus 1, UniProt Q72547, K103N); test: Inhibition of Human immunodeficiency virus reverse transcriptase K103N mutant by SPA assay; in short: as §5
[29] = test system: Human immunodeficiency virus; test: Antiviral activity against Human immunodeficiency virus expressing reverse transcriptase Y181C mutant infected in human MT4 cells by p24 antigen assay in the presence of 10% FBS; assay type: functional; conditions: Human immunodeficiency virus 1, MT4; read-out: CIC95; in short: as §3
[30] = Half life in Sprague-Dawley rat at 10 mg/kg, po and 2 mg/kg, iv; assay type: ADME, organism-based; conditions: in vivo; in short: as §2
[31] = test system: Human immunodeficiency virus; test: Antiviral activity against Human immunodeficiency virus expressing wild type reverse transcriptase infected in human MT4 cells by p24 antigen assay in the presence of 50% normal human serum; assay type: functional; conditions: Human immunodeficiency virus 1, MT4; read-out: CIC95; in short: as §4
Canis familiaris [32] = test: Dose normalised AUC in Beagle dog at 10 mg/kg, po by LC-MS analysis; assay type: ADME, organism-based, Canis lupus familiaris; set-up: dose 10 mg/kg, route oral; conditions: in vivo; in short: as §2

## N#Cc1cc(Cl)cc(Oc2c(Cl)ccc3c2nnn3Cc2n[nH]c3ncccc23)c1
[1]
  inhibition: Active
[2]
  inhibition: inactive
[3]
  inhibition: Active
[4]
  inhibition: Active
[5]
  inhibition: Active
[6]
  bioavailability: 7.3%
[7]
  inhibition: Active
[8]
  IC95: 3.8 nM
[9]
  Ki: 0.24 nM
[10]
  half-life: 11.3 h
[11]
  inhibition: inactive
[12]
  clearance: 14 mL/min/kg
[13]
  clearance: 1.6 mL/min/kg
[14]
  inhibition: Active
[15]
  IC95: 4.3 nM
[16]
  Vd: 5.5 L/kg
[17]
  inhibition: Active
Canis familiaris [18]
  AUC/dose: 0.45 µM·h
MT4
  Activity: Non-toxic
[19]
  Ki: 0.44 nM
[20]
  bioavailability: 9.5%
[21]
  inhibition: Active
[22]
  solubility: < 0.1 µg/mL
[23]
  inhibition: Active
[24]
  inhibition: Active
[25]
  Vd: 1.3 L/kg
[26]
  inhibition: Active
[27]
  inhibition: Active
Rattus norvegicus
  AUC/dose: 0.18 µM·h
[28]
  Ki: 0.43 nM
[29]
  IC95: 18 nM
[30]
  half-life: 4.8 h
[31]
  IC95: 23 nM

## N#Cc1cc(Cl)cc(Oc2cc3c(cc2Cl)nnn3Cc2n[nH]c3ncccc23)c1
[9]
  Ki: > 300 nM
[15]
  IC95: > 833 nM
MT4
  Activity: Non-toxic
[19]
  Ki: > 900 nM
[28]
  Ki: > 300 nM

## N#Cc1cc(Cl)cc(Oc2cc(OCc3n[nH]c4nc(N)ccc34)ccc2Cl)c1
[1]
  inhibition: Active
[2]
  inhibition: inactive
[3]
  inhibition: Active
[4]
  inhibition: Active
[5]
  inhibition: Active
[7]
  inhibition: Active
[8]
  IC95: 12 nM
[9]
  Ki: 0.2 nM
[11]
  inhibition: inactive
[14]
  inhibition: Active
[15]
  IC95: 4.9 nM
[17]
  inhibition: Active
MT4
  Activity: Non-toxic
[21]
  inhibition: Active
[23]
  inhibition: Active
[24]
  inhibition: Active
[26]
  inhibition: Active
[27]
  inhibition: Active
Rattus norvegicus
  AUC/dose: 2.3 µM·h
Canis familiaris [32]
  AUC/dose: 3.1 µM·h
[29]
  IC95: 27 nM
[31]
  IC95: 26 nM

## N#Cc1cc(Cl)cc(Oc2cc(NCc3n[nH]c4ncccc34)c(N)cc2Cl)c1
[8]
  IC95: 40 nM
[9]
  Ki: 2.3 nM
[15]
  IC95: 24 nM
MT4
  Activity: Non-toxic
[19]
  Ki: 3.3 nM
[28]
  Ki: 3.8 nM

## N#Cc1cc(Cl)cc(Oc2c(Cl)ccc3c2ncn3Cc2n[nH]c3ncccc23)c1
[6]
  bioavailability: 36%
[8]
  IC95: 66 nM
[9]
  Ki: 2 nM
[10]
  half-life: 12.8 h
[12]
  clearance: 25.6 mL/min/kg
[13]
  clearance: 2.2 mL/min/kg
[15]
  IC95: 23 nM
[16]
  Vd: 3.3 L/kg
MT4
  Activity: Non-toxic
[19]
  Ki: 3.3 nM
[22]
  solubility: 10 µg/mL (≈ 23 µM)
[25]
  Vd: 0.37 L/kg
Rattus norvegicus
  AUC/dose: 0.56 µM·h
[28]
  Ki: 5.3 nM
[29]
  IC95: 320 nM
[30]
  half-life: 2.4 h
[31]
  IC95: 390 nM

## N#Cc1cc(Cl)cc(Oc2cc3c(cc2Cl)ncn3Cc2n[nH]c3ncccc23)c1
[8]
  IC95: 732 nM
[9]
  Ki: 114 nM
[15]
  IC95: 693 nM
MT4
  Activity: Non-toxic
[19]
  Ki: > 100 nM
[28]
  Ki: > 100 nM

## Cc1nc2c(Oc3cc(Cl)cc(C#N)c3)c(Cl)ccc2n1Cc1n[nH]c2ncccc12
[9]
  Ki: > 300 nM
[15]
  IC95: > 833 nM
MT4
  Activity: Non-toxic
[19]
  Ki: > 300 nM
[28]
  Ki: > 600 nM
[31]
  IC95: > 833 nM

Reference: ChEMBL document CHEMBL1938372, “Design and synthesis of conformationally constrained inhibitors of non-nucleoside reverse transcriptase” (J Med Chem, 2011)
